KCNQ1 act = potentiators or activators of human KCNQ1 potassium channel; 310,000 tested, 0.35% active; B-score at 10 µM; AID 2648; CHO-K1 KCNQ1, thallium flux FluxOR fluorescence; hits give high values; P51787;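 active means fluorescence ratio B-score, a plate-corrected score, at least three library SD, with initial intensity B-score within 5 SD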
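Material: CHO-K1 cells stably expressing KCNQ1. Medium: assay buffer for compound exposure, DMSO matched across wells. Reagent: K+/Tl+ depolarizing stimulus. Compound dosing: single-concentration screen. Times: 37 °C overnight plating, 90-min dark dye load, 20-min compound pretreatment. Technique: FluxOR Tl+ flux fluorescence.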
hERG protect = compounds protecting human hERG from proarrhythmic drug block; Q12809; CHO-hERG, FluxOR thallium flux, dofetilide IC70 present; activation (rescue from dofetilide block), less the hit threshold, % at 10 µM; 310,000 tested, 0.51% active;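 active means activation above the mean of controls blocked by dofetilide plus 5 SD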;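 further: thallium influx through hERG after potassium depolarization seen as dye fluorescence rise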
KCNQ1 block = blocks the human KCNQ1 potassium channel; P51787; CHO-K1 KCNQ1, FluxOR thallium flux fluorescence; hits give high values; B-score at 10 µM; 310,000 tested, 1.3% active;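 active means compounds whose thallium flux B-score, printed positive for inhibition, exceeds three library SD while starting fluorescence stays within three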;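 further: channel opened by potassium depolarization with thallium stimulus after 20 min compound exposure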
KCC2 mod = modulates chloride dependent transport by human KCC2. AID 1456. Q9H2X9. B-score of Tl+ flux slope (higher = more flux/activation; lower = inhibition) at 10 µM. KCC2 cells, thallium flux FluoZin-2 fluorescence. 190,000 tested, 2.2% active;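 active means thallium flux slope and its plate-corrected score both differing from the plate sample mean at a set confidence after two filtering rounds, in either direction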;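 further: slope of fluorescence scaled to starting intensity during 10 to 20 s after thallium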
KCNK9 block = human KCNK9 channel inhibition; 310,000 tested, 1.2% active; Q9NPC2; AID 488922; HEK293 KCNK9, FluxOR thallium flux fluorescence; hits give low values; B-score at 10 µM;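 active means ratio B-score over 3 SD below the library mean, with starting fluorescence within 5 SD of its mean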;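 further: negative B-score means less thallium flux so channel inhibition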
KCNK3 block = human KCNK3 channel inhibition, primary screen. CHO-KCNK3 thallium flux, FluxOR fluorescence; hits give low values. B-score at 10 µM. 340,000 tested, 0.84% active;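 active means B-score under library mean minus 4 SD, starting fluorescence ratio at most library mean plus 5 SD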;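 further: more negative B-score means stronger inhibition of thallium flux through KCNK3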
Target sequence (O14649 whole entry, looked up): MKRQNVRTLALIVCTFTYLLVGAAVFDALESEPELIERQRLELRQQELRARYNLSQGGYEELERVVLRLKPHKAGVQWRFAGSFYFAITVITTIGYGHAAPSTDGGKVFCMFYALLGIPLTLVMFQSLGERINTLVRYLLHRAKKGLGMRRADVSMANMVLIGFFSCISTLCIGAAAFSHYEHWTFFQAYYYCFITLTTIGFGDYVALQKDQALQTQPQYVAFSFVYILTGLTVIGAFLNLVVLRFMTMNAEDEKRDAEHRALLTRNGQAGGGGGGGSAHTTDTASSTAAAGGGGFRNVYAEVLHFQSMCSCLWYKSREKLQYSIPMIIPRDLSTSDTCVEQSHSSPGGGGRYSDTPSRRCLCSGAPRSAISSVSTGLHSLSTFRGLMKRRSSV
* hit, by the source's call. Sampled rows, rich in hits. Any-hit rate of the full collection: about 4.1%.

For c1ccc(C(c2ccccc2)N2CCN(c3nc4ccccc4n4cnnc34)CC2)cc1 the results were KCNQ1 act inactive, hERG protect -8, KCNQ1 block 6*, KCC2 mod -0.12 and KCNK9 block inactive.
For O=C(Nc1ccc(OCC(=O)N2CCOCC2)cc1)c1ccccc1F the results were KCNQ1 act inactive, hERG protect -5, KCNQ1 block inactive, KCNK9 block inactive and KCNK3 block inactive.
For Cc1cccc(/C=C2/S/C(=N/N=C3\CC4CCC3(C)C4(C)C)NC2=O)c1 (centres undefined) the results were KCNQ1 act 18*, hERG protect 14*, KCNQ1 block inactive, KCC2 mod 1.1, KCNK9 block inactive and KCNK3 block inactive.
Screening CC(=O)N1CCN(c2ccc(Oc3ccc([N+](=O)[O-])c(C(F)(F)F)c3)cc2)CC1 returned KCNQ1 act inactive, hERG protect -12, KCNQ1 block 11*, KCNK9 block inactive and KCNK3 block inactive.
O=C(CCC1CCCC1)NNC(=O)c1cccc(Cl)c1 was read as KCNQ1 act inactive, hERG protect 5, KCNQ1 block inactive, KCNK9 block inactive and KCNK3 block inactive.
Cc1cc(NC(=O)c2ccc(Cl)cc2)c(C)cc1O was read as KCNQ1 act inactive, hERG protect -7, KCNQ1 block inactive, KCC2 mod 0.21, KCNK9 block inactive and KCNK3 block inactive.
Cc1nc(N2CCN(c3ccccn3)CC2)c2c(C)c(C(=O)Nc3c(F)cc(F)cc3Br)sc2n1 was read as KCNQ1 act inactive, hERG protect -18, KCNQ1 block 6*, KCNK9 block inactive and KCNK3 block inactive.
Screening O=P(Cc1ccccc1)(c1ccccc1)c1ccccc1 returned KCNQ1 act inactive, hERG protect -7, KCNQ1 block inactive, KCC2 mod 1.5, KCNK9 block inactive and KCNK3 block inactive.
`COc1ccc(Cl)cc1NC(=S)NCCSc1ccc(C)cc1` gave KCNQ1 act inactive, hERG protect -8, KCNQ1 block inactive, KCC2 mod 0.56, KCNK9 block -8.1* and KCNK3 block inactive.
Screening CCN(C(=O)CC(C)C)c1nnc(Cn2nnc3ccccc32)s1 returned KCNQ1 act inactive, hERG protect -12, KCNQ1 block inactive, KCC2 mod -1, KCNK9 block inactive and KCNK3 block inactive.
Screening Clc1ccc(C(c2ccccc2)N2CCN(c3ccccn3)CC2)cc1 (centres undefined) returned KCNQ1 act inactive, hERG protect -9, KCNQ1 block inactive, KCC2 mod 0.17, KCNK9 block -7.3* and KCNK3 block inactive.
`O=C(Cc1cccc(NC(=O)C2CCCN(C(=O)CCc3ccccc3)C2)c1)Nc1cccc(C(=O)N2CCCCC2)c1` (centres undefined) gave KCNK3 block inactive.
COC(=O)c1cc(NC(=O)c2cc(-c3ccc(C(F)(F)F)cc3)oc2C(F)(F)F)ccc1N1CCOCC1 was read as KCNQ1 act inactive, hERG protect 2, KCNQ1 block 8*, KCC2 mod -0.54, KCNK9 block inactive and KCNK3 block inactive.
`CC(C)C(c1nnnn1C(C)(C)C)N1CCOCC1` (centres undefined) gave KCNQ1 act inactive, hERG protect -13, KCNQ1 block inactive, KCC2 mod 0.06, KCNK9 block inactive and KCNK3 block inactive.
Cc1cc(C)c(C)c(S(=O)(=O)N2CCN(C(=O)c3cc(S(=O)(=O)N4CCOCC4)ccc3F)CC2)c1C was read as KCNK3 block inactive.
For O=c1cc(O)c2ccccc2n1Cc1ccccc1Cl the results were KCNQ1 act inactive, hERG protect 5.3*, KCNQ1 block inactive, KCC2 mod -1.8, KCNK9 block inactive and KCNK3 block inactive.
For Cc1cccc(NC(=O)NCCCCc2ccccc2)c1 the results were KCNQ1 act inactive, hERG protect -2, KCNQ1 block inactive, KCNK9 block inactive and KCNK3 block inactive.
Cc1cc([N+](=O)[O-])ccc1P(=O)(O)c1ccc([N+](=O)[O-])cc1C was read as KCNK3 block inactive.
`Oc1c(Br)cc(Br)cc1/C=N/n1c(-c2ccccc2)n[nH]c1=S` gave KCNQ1 act 12*, hERG protect -18, KCNQ1 block inactive, KCNK9 block inactive and KCNK3 block inactive.
CC12CCC(=O)N1C(C(=O)N1CCN(c3ccc([N+](=O)[O-])cc3)CC1)CS2 (centres undefined) was read as KCNK3 block inactive.
O=[N+]([O-])c1ccc(N/N=C2\CC3CC=CC23)c([N+](=O)[O-])c1 (centres undefined) was read as KCNQ1 act inactive, hERG protect -15, KCNQ1 block 9*, KCC2 mod -0.91, KCNK9 block inactive and KCNK3 block inactive.
Cc1ccc(C)c(N2CCN(c3nc4ccccc4c(=O)n3Cc3ccccc3)CC2)c1 was read as KCNQ1 act inactive, hERG protect -12, KCNQ1 block inactive, KCC2 mod 1.2, KCNK9 block -7.6* and KCNK3 block inactive.
For COc1ccc(CCC(=O)Nc2ccc(Cn3ccnc3)cc2)cc1 the results were KCNQ1 act inactive, hERG protect -7, KCNQ1 block inactive, KCNK9 block inactive and KCNK3 block inactive.
`Cc1ccccc1C(=O)NC(=S)Nc1ccc(S(=O)(=O)N(C)c2ccccc2)cc1` gave KCNQ1 act inactive, hERG protect -11, KCNQ1 block inactive, KCC2 mod 0.68, KCNK9 block inactive and KCNK3 block inactive.
For CCCCCCCCCCCCCCCC[n+]1ccc(C(N)=O)cc1 the results were KCC2 mod 2 and KCNK3 block inactive.
COc1cccc(C(=O)NNC(=O)C(=O)Nc2ccc(C)c(Cl)c2)c1 was read as KCNQ1 act 35*, hERG protect 31*, KCNQ1 block inactive, KCNK9 block inactive and KCNK3 block inactive.
`N#Cc1ccc(COC(=O)c2cnc3ccccc3n2)cc1` gave KCNQ1 act inactive, hERG protect -8, KCNQ1 block inactive, KCNK9 block inactive and KCNK3 block inactive.
For Cc1ccc(S(=O)(=O)N2CCN(C(=O)c3ccc(Br)o3)CC2)c(C)c1 the results were KCNQ1 act 11*, hERG protect -12, KCNQ1 block inactive, KCNK9 block inactive and KCNK3 block inactive.
Screening S=C(Nc1ccccc1)Nc1ccc(Br)cc1 returned KCNQ1 act inactive, hERG protect -11, KCNQ1 block 6*, KCC2 mod 0.55, KCNK9 block inactive and KCNK3 block inactive.
CC(=O)N[C@H]1[C@H](Oc2ccc3c(c2)CCC2C3CC[C@]3(C)C(=O)CCC23)O[C@H](CO)[C@@H](O)[C@@H]1O (some centres undefined) was read as KCNQ1 act inactive, hERG protect -13, KCNQ1 block inactive, KCNK9 block inactive and KCNK3 block inactive.
`CCN(CC)c1ccc2cc(NC(=O)CCC(=O)O)c(=O)oc2c1` gave KCNQ1 act inactive, hERG protect -26, KCNQ1 block 14*, KCC2 mod inactive, KCNK9 block inactive and KCNK3 block inactive.

Screening results: PubChem BioAssay, several laboratories
